Experimental data reported in ChEMBL document CHEMBL4350958, “Rational Design of Short Peptide Variants by Using Kunitzin-RE, an Amphibian-Derived Bioactivity Peptide, for Acquired Potent Broad-Spectrum Antimicrobial and Improved Therapeutic Potential of Commensalism Coinfection of Pathogens” (J Med Chem, 2019).
In brackets after ≈: the same amount, converted by molar mass. Where a SMILES comes first, the peptide text is derived from it.

Columns and labels:
[1] = test system: Escherichia coli; assay: Bactericidal activity against Escherichia coli ATCC 25922 incubated for 24 hrs followed by replating on agar plate and measured after overnight incubation; type: functional; details: for MBC: ATCC 25922, 24 h, read-out: MBC>99.9
Procedure, shortened: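 After the 24 h, 37 °C MHB microdilution (0.5–1 × 10^5 CFU mL−1 inoculum, peptides diluted in 0.2% BSA), 50 μL from each well was plated on agar and incubated overnight. MBC was taken as the lowest concentration killing >99.9% of cells. Three or more independent experiments, each with triplicate technical replicates.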

[2] = Therapeutic index, ratio of MHC10 for hemolytic activity in human RBC to MIC95 against Staphylococcus epidermidis ATCC 12228; type: toxicity; details: human red blood cells (erythrocytes), read-out: TI
Procedure, shortened: (§1)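 Therapeutic index = MHC divided by MIC. MHC is the lowest concentration giving >10% lysis of human RBC (1 h, 37 °C, 1-128 µM, A576). MIC is 95% growth inhibition by broth microdilution: bacteria in MHB 24 h at 37 °C; Candida in MOPS-buffered RPMI 1640 at (0.5–1) × 10^3 CFU mL−1, 48 h at 28 °C.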

[3] = test system: Candida albicans; assay: Antifungal activity against Candida albicans cgmcc2.2086 measured after 48 hrs by broth microdilution method; type: functional
Procedure, shortened: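 Modified CLSI M27-A2 microdilution. Yeast colonies were diluted in MOPS-buffered RPMI 1640 to a final (0.5–1) × 10^3 CFU mL−1 and mixed with an equal volume of peptide serially diluted in 0.2% BSA. After 48 h at 28 °C, MIC was read at A492 as the lowest concentration inhibiting 95% of growth. At least three independent experiments, each with three technical replicates.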

[4] = test system: Staphylococcus aureus; assay: Antibacterial activity against Staphylococcus aureus ATCC 25923 measured after 24 hrs; type: functional
Procedure, shortened: (§2)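 Broth microdilution modified from NCCLS. Mid-log bacteria at (0.5–1) × 10^5 CFU mL−1 in MHB, mixed with peptides serially diluted in 0.2% BSA. Incubated 24 h at 37 °C, read at A492. MIC taken as lowest concentration giving 95% growth inhibition. At least three independent experiments, each with three technical replicates.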

[5] = test system: Candida albicans; assay: Antifungal activity against Candida albicans cgmcc2.2086 measured after 48 hrs in presence of CaCl by broth microdilution method; type: functional
[6] = test system: Escherichia coli; assay: Bactericidal activity against Escherichia coli K88 incubated for 24 hrs followed by replating on agar plate and measured after overnight incubation; type: functional; details: for MBC: K88, 24 h, read-out: MBC>99.9
Procedure, shortened: (§3)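 Mid-log bacteria diluted in MHB to (0.5–1) × 10^5 CFU/mL and mixed 1:1 with peptide serially diluted in 0.2% BSA. After 24 h at 37 °C, 50 μL of each mixture was plated on agar and incubated overnight. MBC taken as the lowest concentration killing >99.9% of cells. At least three independent experiments, each with three technical replicates.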

[7] = test system: Escherichia coli; assay: Antibacterial activity against Escherichia coli ATCC 25922 measured after 18 to 24 hrs in presence of MgCl2; type: functional
[8] = test system: Candida albicans; assay: Antifungal activity against Candida albicans cgmcc2.2086 measured after 48 hrs in presence of KCl by broth microdilution method; type: functional
[9] = test system: Staphylococcus aureus; assay: Antibacterial activity against Staphylococcus aureus ATCC 29213 measured after 18 to 24 hrs in presence of NH4Cl; type: functional
Procedure, shortened: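 MIC broth microdilution (MHB, 0.2% BSA peptide diluent, A492, 95% inhibition) run in the presence of physiological salts at final concentrations of 6 μM NH4Cl or 8 μM ZnCl2. Three independent assays, each with three technical replicates.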

[10] = test system: Staphylococcus aureus; assay: Antibacterial activity against methicillin-resistant Staphylococcus aureus ATCC 43300 measured after 24 hrs; type: functional; procedure, shortened: as §2
[11] = test system: Escherichia coli; assay: Bactericidal activity against Escherichia coli UB1005 incubated for 24 hrs followed by replating on agar plate and measured after overnight incubation; type: functional; details: for MBC: UB1005, 24 h, read-out: MBC>99.9; procedure, shortened: as §3
[12] = test system: Candida albicans; assay: Antifungal activity against Candida albicans cgmcc2.2086 measured after 48 hrs in presence of MgCl by broth microdilution method; type: functional
[13] = Cytotoxicity against mouse RAW264.7 cells assessed as cell viability at 2 to 64 uM measured after 18 to 24 hrs by MTT assay relative to control; type: cell-based; details: RAW264.7 cells, read-out: Activity
Procedure, shortened: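 MTT assay: RAW264.7 cells seeded at 1.0–2.0×10^4 per well and exposed to peptide (2–64 µM) for 18–24 h at 37 °C in 5% CO2. MTT (0.5 mg/mL) added for 4 h, formazan dissolved in DMSO, read at 570 nm. At least three independent experiments with triplicate wells.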

[14] = Therapeutic index, ratio of MHC10 for hemolytic activity in human RBC to MIC95 against methicillin-resistant Staphylococcus aureus ATCC 43300; type: toxicity; details: human red blood cells (erythrocytes), read-out: TI; procedure, shortened: as §1
[15] = test system: Salmonella typhimurium; assay: Antibacterial activity against Salmonella typhimurium ATCC 14028 measured after 24 hrs; type: functional, Salmonella enterica subsp. enterica serovar Typhimurium
Procedure, shortened: (§4)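 Broth microdilution adapted from NCCLS. Mid-log bacteria were diluted in MHB to a final (0.5–1) × 10^5 CFU mL−1. Peptides were serially diluted in 0.2% BSA and mixed with an equal volume of cells. After 24 h at 37 °C, MIC was read at A492 as the lowest concentration inhibiting 95% of growth. At least three independent experiments, each with three technical replicates.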

[16] = Therapeutic index, ratio of MHC10 for hemolytic activity in human RBC to MIC95 against Candida parapsilosis cgmcc2.3989; type: toxicity; details: human red blood cells (erythrocytes), read-out: TI; procedure, shortened: as §1
[17] = test system: Staphylococcus aureus; assay: Antibacterial activity against Staphylococcus aureus ATCC 29213 measured after 18 to 24 hrs in presence of NaCl; type: functional
[18] = test system: Escherichia coli; assay: Antibacterial activity against Escherichia coli K99 measured after 24 hrs; type: functional; procedure, shortened: as §4
[19] = test system: Staphylococcus epidermidis; assay: Antibacterial activity against Staphylococcus epidermidis ATCC 12228 measured after 24 hrs; type: functional; procedure, shortened: as §4
[20] = test system: Staphylococcus epidermidis; assay: Bactericidal activity against Staphylococcus epidermidis ATCC 12228 incubated for 24 hrs followed by replating on agar plate and measured after overnight incubation; type: functional; details: for MBC: ATCC 12228, 24 h, read-out: MBC>99.9; procedure, shortened: as §3
[21] = test system: Salmonella typhimurium; assay: Bactericidal activity against Salmonella typhimurium C7731 incubated for 24 hrs followed by replating on agar plate and measured after overnight incubation; type: functional, Salmonella enterica subsp. enterica serovar Typhimurium; details: for MBC: Salmonella enterica, C7731, 24 h, read-out: MBC>99.9; procedure, shortened: as §3
[22] = test system: Staphylococcus aureus; assay: Bactericidal activity against Staphylococcus aureus ATCC 29213 incubated for 24 hrs followed by replating on agar plate and measured after overnight incubation; type: functional; details: for MBC: ATCC 29213, 24 h, read-out: MBC>99.9
Procedure, shortened: (§5)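 After the 24 h, 37 °C MHB microdilution MIC assay, 50 μL from each well was plated on agar and incubated overnight. MBC taken as lowest peptide concentration killing >99.9% of cells. At least three independent experiments, each with three technical replicates.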

[23] = test system: Staphylococcus aureus; assay: Bactericidal activity against methicillin-resistant Staphylococcus aureus ATCC 43300 incubated for 24 hrs followed by replating on agar plate and measured after overnight incubation; type: functional; details: for MBC: ATCC 43300, 24 h, read-out: MBC>99.9; procedure, shortened: as §5
[24] = Salmonella enterica, ATCC 14028, 24 h
[25] = Salmonella enterica subsp. enterica serovar Typhimurium

Row | Compound | MBC [1] [µM] | selectivity ratio [2] | MIC95 ([3]; cgmcc2.2086, 48 h) [µM] | MIC95 ([4]; ATCC 25923, 24 h) [µM] | MIC95 ([5]; cgmcc2.2086, 48 h) [µM] | MBC [6] [µM] | MIC95 [7] [µM] | MIC95 ([8]; cgmcc2.2086, 48 h) [µM] | MIC95 [9] [µM] | MIC95 ([10]; ATCC 43300, 24 h) [µM] | MBC [11] [µM] | MIC95 ([12]; cgmcc2.2086, 48 h) [µM] | selectivity ratio [14] | MIC95 [15, 24] [µM] | selectivity ratio [16] | MIC95 [17] [µM] | MIC95 ([18]; K99, 24 h) [µM] | MIC95 ([19]; ATCC 12228, 24 h) [µM] | MBC [20] [µM] | MBC [21] [µM] | also measured
1 | CC[C@H](C)[C@H](NC(=O)[C@H](CCCCN)NC(=O)[C@H](C)NC(=O)[C@H](C)N)C(=O)N[C@H](C(=O)N[C@@H](CC(C)C)C(=O)N[C@@H](CC(N)=O)C(=O)N1CCC[C@H]1C(=O)N[C@@H](CCCCN)C(=O)N[C@@H](Cc1ccccc1)C(=O)N[C@@H](CCCNC(=N)N)C(=O)N[C@@H](CS)C(=O)N[C@@H](CCCCN)C(=O)N[C@@H](C)C(=O)N[C@@H](C)C(=O)N[C@@H](Cc1ccccc1)C(=O)N[C@@H](CS)C(N)=O)[C@@H](C)CC (H-AAKIILNPKFRCKAAFC-NH2) | 64 (≈ 121 µg/mL) | 0.3 | > 128 | 64 (≈ 121 µg/mL) | > 128 | 64 (≈ 121 µg/mL) | 64 | > 128 | > 128 | > 128 | 128 (≈ 242 µg/mL) | > 128 | 0.3 | 64 (≈ 121 µg/mL) | 0.25 | > 128 | 32 (≈ 60.6 µg/mL) | > 128 | – | – | viability at up to 64 µM [13]: 90 to 100%
2 | CC(C)(O/N=C(\C(=O)N[C@@H]1C(=O)N2C(C(=O)[O-])=C(C[n+]3ccccc3)CS[C@H]12)c1csc(N)n1)C(=O)O [CEFTAZIDIME] | 2 (≈ 1.09 µg/mL) | – | > 128 | 16 (≈ 8.75 µg/mL) | > 128 | 1 (≈ 0.547 µg/mL) | 2 | > 128 | 16 | 16 (≈ 8.75 µg/mL) | 2 (≈ 1.09 µg/mL) | > 128 | – | 1 (≈ 0.547 µg/mL) | – | 16 | 0.5 (≈ 0.273 µg/mL) | 16 (≈ 8.75 µg/mL) | 32 (≈ 17.5 µg/mL) | 1 (≈ 0.547 µg/mL) | MBC [22]: 16 µM (≈ 8.75 µg/mL); MBC [23]: 32 µM (≈ 17.5 µg/mL)
3 | CC[C@H](C)[C@H](NC(=O)CN)C(=O)NCC(=O)N[C@@H](C)C(=O)N[C@H](C(=O)N[C@@H](CC(C)C)C(=O)N[C@@H](CCCCN)C(=O)N[C@H](C(=O)N[C@@H](CC(C)C)C(=O)N[C@H](C(=O)N[C@H](C(=O)NCC(=O)N[C@@H](CC(C)C)C(=O)N1CCC[C@H]1C(=O)N[C@@H](C)C(=O)N[C@@H](CC(C)C)C(=O)N[C@H](C(=O)N[C@@H](CO)C(=O)N[C@@H](Cc1c[nH]c2ccccc12)C(=O)N[C@H](C(=O)N[C@@H](CCCCN)C(=O)N[C@@H](CCCNC(=N)N)C(=O)N[C@@H](CCCCN)C(=O)N[C@@H](CCCNC(=N)N)C(=O)N[C@@H](CCC(N)=O)C(=O)N[C@@H](CCC(N)=O)C(N)=O)[C@@H](C)CC)[C@@H](C)CC)[C@@H](C)O)[C@@H](C)O)C(C)C)C(C)C [MELITTIN] | 4 (≈ 11.4 µg/mL) | 0.35 | 4 (≈ 11.4 µg/mL) | 8 (≈ 22.8 µg/mL) | 8 | 2 (≈ 5.69 µg/mL) | 4 | 4 | 4 | 1 (≈ 2.85 µg/mL) | 2 (≈ 5.69 µg/mL) | 4 | 0.35 | 2 (≈ 5.69 µg/mL) | 0.32 | 8 | 2 (≈ 5.69 µg/mL) | 2 (≈ 5.69 µg/mL) | 4 (≈ 11.4 µg/mL) | 4 (≈ 11.4 µg/mL) | MBC [22]: 8 µM (≈ 22.8 µg/mL); MBC [23]: 4 µM (≈ 11.4 µg/mL)
4 | GENTAMICIN | – | – | – | – | – | – | 1 | – | 1 | – | – | – | – | – | – | 2 | – | – | – | – | MBC>99.9 [1]: 1 µM; MBC>99.9 [20]: 2 µM; MIC95 [3]: > 128 µM; MIC95 [4]: 1 µM; MIC95 [5]: > 128 µM; MBC>99.9 [6]: 1 µM; MBC>99.9 [21, 25]: 2 µM; MIC95 [8]: > 128 µM; MBC>99.9 [22]: 1 µM; MIC95 [10]: 8 µM; MBC>99.9 [23]: 16 µM; MBC>99.9 [11]: 1 µM; MIC95 [12]: > 128 µM; MIC95 [15, 25]: 2 µM; MIC95 [18]: 0.5 µM; MIC95 [19]: 1 µM
